From ChEMBL document CHEMBL1132971, “New azolidinediones as inhibitors of protein tyrosine phosphatase 1B with antihyperglycemic properties” (J Med Chem, 2000)
Values belong to the molecule of their own block, whether it stands above or below them. Active and inactive are the calls of the source. The calls are words filed in the database; no cut-off is given here.

Columns and labels:
[1] = target: T1, Tyrosine-protein phosphatase non-receptor type 1 (Mus musculus) (UniProt P35821); assay: In vivo ability to decrease plasma glucose levels in diabetic C57BL/KsJ ob/ob mouse at a dose 100 mg/kg/day; assay type: functional, organism-based
T1 sequence (whole entry): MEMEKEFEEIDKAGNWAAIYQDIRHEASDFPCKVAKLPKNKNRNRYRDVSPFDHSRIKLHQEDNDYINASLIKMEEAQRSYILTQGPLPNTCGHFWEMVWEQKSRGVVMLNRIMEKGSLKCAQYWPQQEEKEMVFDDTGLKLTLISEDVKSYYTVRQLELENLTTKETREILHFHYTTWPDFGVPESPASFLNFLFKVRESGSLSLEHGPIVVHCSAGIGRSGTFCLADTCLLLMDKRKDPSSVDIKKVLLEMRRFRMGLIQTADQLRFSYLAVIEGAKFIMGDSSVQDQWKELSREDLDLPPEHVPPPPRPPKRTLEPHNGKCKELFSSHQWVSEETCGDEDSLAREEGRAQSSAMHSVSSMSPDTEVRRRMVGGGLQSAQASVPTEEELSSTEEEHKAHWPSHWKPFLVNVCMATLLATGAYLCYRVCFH
Outline: (§1)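 Diabetic db/db or ob/ob mice dosed orally once daily for 4 days. Plasma glucose and insulin reported as percent change from a vehicle-treated group. 4-6 mice per group. Significance set at p < 0.05 or p < 0.01 versus vehicle; NS means generally less than -15% change.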

[2] = target: T1, Tyrosine-protein phosphatase non-receptor type 1 (Mus musculus); assay: Ability to decrease plasma insulin levels in mouse at a dose 100 mg/kg/day; assay type: functional, organism-based; outline: as §1
[3] = target: T2, Tyrosine-protein phosphatase non-receptor type 1 (Rattus norvegicus) (UniProt P20417); assay: Inhibition of PTPase (PTP1B) activity in rat hepatic membrane at 50 uM concentration, using pNPP as the substrate; assay type: cell membranes; settings: Liver
T2 sequence (whole entry): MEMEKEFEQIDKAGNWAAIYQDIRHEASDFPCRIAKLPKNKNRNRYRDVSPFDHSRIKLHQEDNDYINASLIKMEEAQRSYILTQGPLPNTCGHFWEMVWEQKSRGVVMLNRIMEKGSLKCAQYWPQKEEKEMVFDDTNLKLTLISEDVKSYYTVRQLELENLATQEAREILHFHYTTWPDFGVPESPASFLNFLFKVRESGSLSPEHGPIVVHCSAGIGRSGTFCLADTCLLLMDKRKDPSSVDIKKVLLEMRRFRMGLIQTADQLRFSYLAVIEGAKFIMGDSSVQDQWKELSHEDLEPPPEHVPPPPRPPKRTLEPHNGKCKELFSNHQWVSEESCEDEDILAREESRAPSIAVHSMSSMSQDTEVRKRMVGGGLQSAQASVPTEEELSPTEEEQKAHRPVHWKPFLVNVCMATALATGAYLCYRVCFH
Outline: (§2)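 Liver membranes from male Sprague-Dawley rats (100-150 g), about 30 µg protein per well. Preincubated 10 min at 37 °C with compound in 1.25% DMSO in 50 mM HEPES pH 7.4. Then 6.33 mM pNPP for 30 min at 37 °C, stopped with NaOH. p-Nitrophenol read at 410 nm. Run in triplicate. Reported as percent of untreated control.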

[4] = target: T2, Tyrosine-protein phosphatase non-receptor type 1 (Rattus norvegicus); assay: Inhibition of PTPase activity using recombinant r-PTP1B as the enzyme and IR-triphosphopeptide as substrate at 10 uM
Outline: (§3)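 Recombinant rat PTP1B (human 321-aa form assayed the same way), activity about 1000-2000 nmol/min/mg, preincubated with compound for 10 min at 37 °C in HEPES pH 7.4. The reaction is started with 50 µM triphosphorylated insulin receptor 1142-1153 dodecapeptide and run 30 min at 37 °C. Released phosphate read by malachite green-molybdate at 650 nm, in quadruplicate. Result is percent inhibition versus control.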

Mus musculus [5] = assay: Evaluated in vivo for their ability to decrease plasma glucose levels in diabetic C57BL/KsJ db/db mouse at a dose 100 mg/kg/day. *p indicates <0.05; assay type: functional
Outline: (§4)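 Mice dosed orally once daily for 4 days; plasma glucose and insulin measured and expressed as percent change versus a vehicle-treated group (mean ± SE, 4-6 mice/group). NS is generally less than -15% change. Significance is versus vehicle-treated mice.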

Mus musculus [6] = assay: Evaluated in vivo for their ability to decrease plasma glucose levels in diabetic C57BL/KsJ db/db mouse at a dose 100 mg/kg/day, *p indicates <0.05; assay type: functional; outline: as §4
[7] = target: T2, Tyrosine-protein phosphatase non-receptor type 1 (Rattus norvegicus); assay: Inhibition of PTPase activity using recombinant Protein-tyrosine phosphatase 1B as the enzyme and IR-triphosphopeptide as substrate at 50 uM; outline: as §3
[8] = target: T2, Tyrosine-protein phosphatase non-receptor type 1 (Rattus norvegicus); assay: Inhibition of Protein-tyrosine phosphatase 1B activity in rat hepatic membrane at a concentration of 50 uM using pNPP as the substrate; assay type: cell membranes; settings: Liver; outline: as §2
[9] = target: T3, Tyrosine-protein phosphatase non-receptor type 1 (Rattus norvegicus, UniProt P20417); assay: Inhibition of PTPase activity using recombinant r-PTP1B as the enzyme and IR-triphosphopeptide as substrate
T3 sequence (P20417 whole entry): T2 sequence (whole entry)
Outline: (§5)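 Rat recombinant PTP1B in 33 mM TRIS-HCl, 2 mM EDTA, 50 mM β-mercaptoethanol, pH 7.4 (about 1000-2000 nmol/min/mg). Preincubated 10 min at 37 °C with or without compound in HEPES buffer pH 7.4. Released phosphate read by malachite green-ammonium molybdate at 650 nm against a phosphate standard. Quadruplicates. IC50 by four-parameter logistic fit.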

[10] = target: T3, Tyrosine-protein phosphatase non-receptor type 1; assay: Inhibition of PTPase activity in rat hepatic membrane at a concentration of 50 uM using pNPP as the substrate; assay type: cell membranes, Liver; outline: as §2
[11] = target: T2, Tyrosine-protein phosphatase non-receptor type 1 (Rattus norvegicus); assay: Inhibition of PTPase activity using recombinant r-PTP1B as the enzyme and IR-triphosphopeptide as substrate at 50 uM; outline: as §5
[12] = target: T3, Tyrosine-protein phosphatase non-receptor type 1; assay: Inhibition of PTPase activity using recombinant r-PTP1B and IR-triphosphopeptide as substrate; ND is no data.; outline: as §5
Mus musculus [13] = assay: Evaluated in vivo for their ability to decrease plasma glucose levels in diabetic C57BL/KsJ db/db mouse at a dose 100 mg/kg/day.,*p indicates <0.05; assay type: functional; outline: as §4
Mus musculus [14] = assay: Evaluated in vivo for their ability to decrease plasma glucose levels in diabetic C57BL/KsJ db/db mouse at a dose 100 mg/kg/day; NS is non significant; assay type: functional, organism-based; outline: as §1
Mus musculus [15] = assay: Evaluated for their ability to decrease plasma insulin levels in mouse at a dose 100 mg/kg/day,**p indicates <0.01; assay type: functional; outline: as §4
Mus musculus [16] = assay: Evaluated in vivo for their ability to decrease plasma glucose levels in diabetic C57BL/KsJ ob/ob mouse at a dose 100 mg/kg/day, **p indicates <0.01; assay type: functional; outline: as §4
[17] = target: T4, Tyrosine-protein phosphatase non-receptor type 1 (Homo sapiens, UniProt P18031); assay: Concentration required to inhibit PTPase activity, recombinant Protein Tyrosine Phosphatase 1b as the enzyme; outline: as §5
T4 sequence (P18031 whole entry): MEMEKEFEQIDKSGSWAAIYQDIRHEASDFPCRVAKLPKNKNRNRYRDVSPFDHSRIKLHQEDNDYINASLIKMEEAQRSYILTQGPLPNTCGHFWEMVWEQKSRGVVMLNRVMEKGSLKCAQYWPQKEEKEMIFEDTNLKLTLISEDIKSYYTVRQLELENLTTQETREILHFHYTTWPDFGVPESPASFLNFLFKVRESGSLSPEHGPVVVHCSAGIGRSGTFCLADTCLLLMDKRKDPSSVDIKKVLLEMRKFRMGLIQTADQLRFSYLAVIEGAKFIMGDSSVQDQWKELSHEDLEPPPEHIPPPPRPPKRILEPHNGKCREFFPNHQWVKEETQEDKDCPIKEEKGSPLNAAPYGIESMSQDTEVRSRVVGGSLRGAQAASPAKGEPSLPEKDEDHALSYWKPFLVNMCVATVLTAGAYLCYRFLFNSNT

Mus musculus [18] = assay: Evaluated in vivo for their ability to decrease plasma glucose levels in diabetic C57BL/KsJ ob/ob mouse at a dose 100 mg/kg/day.; assay type: functional; outline: as §4
Mus musculus [19] = assay: Evaluated for their ability to decrease plasma insulin levels in mouse at a dose 100 mg/kg/day.; assay type: functional; outline: as §4

Decrease [1]: Not significant | Decrease [2]: Not significant | inhibition [11]: 1.4% | Inhibition % [10]: 27%
Compound: Cc1oc(-c2ccc(C(F)(F)F)cc2)nc1COc1cccc(/C(=C/Cn2oc(=O)[nH]c2=O)c2ccc(Cl)cc2)c1

Decrease [1]: Not significant | IC50 [12]: Not significant | Decrease [2]: Not significant | inhibition [3]: 58%
Compound: CC/C(=C\c1cccc(OCc2nc(-c3ccc(C(F)(F)F)cc3)oc2C)c1)n1oc(=O)[nH]c1=O
Decrease (Mus musculus [13]): 24%

IC50 [9]: 1600 nM | Decrease [1]: Not significant | Decrease [2]: Not significant | inhibition [3]: 63%
Compound: C/C(=C\Cn1oc(=O)[nH]c1=O)c1ccc(OCCc2nc(-c3ccc(C(F)(F)F)cc3)oc2C)cc1
Decrease (Mus musculus [14]): inactive

Decrease [1]: Not significant | IC50 [12]: Not significant | Decrease [2]: Not significant | inhibition [3]: 49%
Compound: Cc1oc(-c2ccc(C(F)(F)F)cc2)nc1COc1cccc(/C=C/Cn2oc(=O)[nH]c2=O)c1
Decrease (Mus musculus [14]): inactive

Further lines, the molecule ahead of its results:

Compound: Cc1oc(-c2ccc(C(F)(F)F)cc2)nc1COc1cccc(C2CC2Cn2oc(=O)[nH]c2=O)c1 (stereo not drawn)
Decrease [1]: Not significant | Decrease [2]: Not significant | inhibition [3]: 51% | inhibition [4]: 28% | Decrease (Mus musculus [5]): 36%

Compound: CC/C(=C/Cn1oc(=O)[nH]c1=O)c1cccc(OCc2nc(-c3ccc(C(F)(F)F)cc3)oc2C)c1
Decrease (Mus musculus [6]): 65% | Decrease [1]: Not significant | Decrease [2]: Not significant | inhibition [7]: 80% | inhibition [8]: 56%

Compound: CCCC/C(=C\Cn1oc(=O)[nH]c1=O)c1cccc(Oc2cc(Cl)cc(Cl)c2)c1
IC50 [9]: 1600 nM | Inhibition % [10]: 23%

Compound: Cc1oc(-c2ccc(C(F)(F)F)cc2)nc1COc1cccc(C#CC(C)n2oc(=O)[nH]c2=O)c1 (stereo not drawn)
Decrease (Mus musculus [15]): 91% | inhibition [3]: 56% | Decrease (Mus musculus [16]): 32% | inhibition [4]: 47% | Decrease (Mus musculus [5]): 30%

Compound: Cc1oc(-c2ccc(C(F)(F)F)cc2)nc1COc1cccc(/C(=C/Cn2oc(=O)n(CC(=O)O)c2=O)c2ccccc2)c1
IC50 [17]: 850 nM | inhibition [3]: 24%

Compound: C/C(=C\Cn1oc(=O)[nH]c1=O)c1cccc(OCc2nc(-c3ccc(C(F)(F)F)cc3)oc2-c2ccccc2)c1
IC50 [9]: 300 nM | Decrease (Mus musculus [18]): 25% | Decrease (Mus musculus [19]): 30%

Compound: CCCC/C(=C\Cn1oc(=O)[nH]c1=O)c1cccc(OCc2nc(-c3ccc(C(F)(F)F)cc3)oc2-c2ccccc2)c1
IC50 [17]: 370 nM | inhibition [3]: 76%
